Data set [1] has as its target T1, Methylated-DNA--protein-cysteine methyltransferase (Homo sapiens, UniProt P16455).
T1 sequence (P16455 whole entry): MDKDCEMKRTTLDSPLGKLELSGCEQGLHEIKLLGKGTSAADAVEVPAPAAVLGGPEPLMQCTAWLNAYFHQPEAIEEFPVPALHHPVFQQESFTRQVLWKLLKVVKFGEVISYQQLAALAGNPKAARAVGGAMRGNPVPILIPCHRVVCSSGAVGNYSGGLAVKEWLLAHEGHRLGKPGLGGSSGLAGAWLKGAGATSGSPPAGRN
In words: O6-Alkylguanine-DNA Alkyltransferase-Inactivating Activity (Concentration of inactivator required to produce 50% reduction in alkyltransferase activity). The procedure, abridged: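 Pure recombinant human ATase (50–60 fmol, titrated so ATase is limiting) preincubated 1 h at 37 °C with varying inactivator in 200 µL buffer (50 mM Tris-HCl pH 8.3, 3 mM DTT, 1 mM EDTA, 1 mg/mL BSA) plus 10 µg calf thymus DNA. Then 3H-methylated DNA substrate (4 µg DNA, 100 fmol O6-methylguanine) added, 1 h at 37 °C. After acid hydrolysis, 3H-methylated protein counted by scintillation. Duplicates, experiments repeated several times.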

The target in data set [2] is T1, Methylated-DNA--protein-cysteine methyltransferase. In words: O6-Alkylguanine-DNA Alkyltransferase-Inactivating Activity in Raji cells (Concentration of inactivator required to produce 50% reduction in alkyltransferase activity). It counts as cell-based. An outline of the steps:
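Raji cells in RPMI + 10% horse serum, 10^6/mL, exposed to inactivator or DMSO vehicle for 2 h at 37 °C. Cells washed, sonicated in Tris-DTT-EDTA buffer pH 8.3 with leupeptin, PMSF added, debris spun out. Supernatant ATase measured by transfer of 3H-methyl from O6-methylguanine DNA substrate to protein; activity expressed as % of untreated controls.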

Data set [3] in a line: In vitro half-life at 37 degree Centigrade in phosphate-buffered saline(PBS; pH =7-7.2). The format is ADME.

From ChEMBL document CHEMBL1131438, “Inactivation of O6-alkylguanine-DNA alkyltransferase. 1. Novel O6-(hetarylmethyl)guanines having basic rings in the side chain” (J Med Chem, 1998) come the findings set out here.

SMILES strings stand for the structures.

In general, IC50 refers to the point on the concentration scale where inhibition reaches its midpoint. A lower IC50 goes with inhibition by little substance. Usually half-life stands for the time needed for the level to fall by half in the phase considered. The low end stands for rapid decline, the high end for slow decline. Turning to `NC1=Nc2nc[nH]c2C(OCc2ccncc2)N1` (stereo not given), the IC50 is 130 nM in data set [1] and 200 nM in data set [2]. In data set [3], this molecule had a half-life above 2880 min.

Consider `NC1=Nc2nc[nH]c2C(OCc2ccco2)N1` (stereo not given), for which the IC50 in data set [1] is 80 nM; in data set [2], 120 nM. In data set [3], this molecule showed a half-life of 22.8 min.

Regarding `NC1=Nc2nc[nH]c2C(OCc2ccc(Br)s2)N1` (stereo not given), the IC50 stood at 5 nM in data set [1] and 10 nM in data set [2]. The molecule further gave a half-life in data set [3] of 117 min.

For `NC1=Nc2nc[nH]c2C(OCc2ccccn2)N1` (stereo not given), in data set [2], inhibition was half-maximal at 6000 nM (IC50). This molecule had a half-life in data set [3] above 2880 min.

Consider `Cn1cncc1COC1N=C(N)Nc2[nH]cnc21` (stereo not given), for which the IC50 in data set [1] was 8500 nM; in data set [2], 21000 nM. In data set [3], the half-life is 11.4 min.

Take `NC1=Nc2nc[nH]c2C(OCc2cnsc2)N1` (stereo not given): the IC50 in data set [1] and in data set [2] was 70 nM throughout. For the same molecule, the half-life in data set [3] was above 2880 min.

For the molecule `NC1=Nc2nc[nH]c2C(OCc2cnco2)N1` (stereo not given), the IC50 stood at 350 nM in data set [1] and 220 nM in data set [2]. The half-life in data set [3] is above 2880 min.

In the case of `NC1=Nc2nc[nH]c2C(OCc2cnc3c(c2)OCO3)N1` (stereo not given), the IC50 was 230 nM in data set [1] and 90 nM in data set [2]. Also, the half-life in data set [3] is above 2880 min.

For `NC1=NC(OCc2ccnc(Cl)c2)c2[nH]cnc2N1` (stereo not given), the IC50 turned out to be 40 nM in data set [1] and 50 nM in data set [2]. This molecule came in with a half-life in data set [3] above 2880 min.

For `NC1=NC(OCc2cncc(Br)c2)c2[nH]cnc2N1` (stereo not given), the IC50 in data set [1] stood at 250 nM; in data set [2], 200 nM. Further, the half-life in data set [3] was above 2880 min.

`NC1=NC(OCc2cccs2)c2[nH]cnc2N1` (stereo not given): the IC50 was 18 nM in data set [1] and 30 nM in data set [2]. The molecule further had a half-life in data set [3] of 40.2 min.

In the case of `NC1=NC(OCc2ccc[n+]([O-])c2)c2[nH]cnc2N1` (stereo not given), the IC50 in data set [1] was found to be 1400 nM; in data set [2], 5400 nM. Moreover, the half-life in data set [3] is above 2880 min.

In the case of `NC1=Nc2nc[nH]c2C(OCc2ccc(Cl)nc2)N1` (stereo not given), the values for the IC50 in data set [1] and in data set [2] were 200 nM and 120 nM, respectively. Also, in data set [3], the half-life is above 2880 min.

In the case of `NC1=Nc2nc[nH]c2C(OCc2cccnc2)N1` (stereo not given), the IC50 was determined as 430 nM in data set [1] and 220 nM in data set [2]. This molecule yielded a half-life in data set [3] above 2880 min.

Consider `NC1=NC(OCc2cncs2)c2[nH]cnc2N1` (stereo not given), for which the figures for the IC50 in data set [1] and in data set [2] were 33 nM and 60 nM, respectively. In data set [3], this molecule yielded a half-life above 2880 min.

In data set [3], `Nc1nc(OCc2ccccc2)c2[nH]cnc2n1` [6-O-BENZYLGUANINE] returned a half-life above 2880 min.
